Source: ChEMBL document CHEMBL2169847, “New tricks for an old natural product: discovery of highly potent evodiamine derivatives as novel antitumor agents by systemic structure-activity relationship analysis and biological evaluations” (J Med Chem, 2012)
Activity calls are given as the source filed them. No cut-off for these calls is given here.

Tests used:
[1] = system: A549; experiment: Cytotoxicity against human A549 cells incubated for 72 hrs by MTT assay; type: functional; settings: A549, 72 h
Summary of the method: (§1)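 MTT assay. Cells seeded at 5 × 10³/well and grown 24 h at 37 °C, 5% CO₂. Compounds added at several concentrations in triplicate wells, with 0.1% DMSO control, for 72 h. MTT then added for 4 h, formazan dissolved in DMSO, and absorbance read at 570 nm. GI₅₀ by Logit method; three experiments.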

[2] = system: HCT-116; experiment: Cytotoxicity against human HCT116 cells incubated for 72 hrs by MTT assay; type: functional; settings: HCT-116, 72 h; summary of the method: as §1
[3] = system: Mus musculus; experiment: Toxicity in BALB/C nude mouse xenografted with human HCT116 cells assessed as reduction in body weight at 2 mg/kg, ip administered as a single dose on 17th day and measured on 30 to 33 days post implantation; type: organism-based, HCT-116; parameters: dose 2 mg/kg, route intraperitoneal; settings: in vivo
Summary of the method: (§2)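 Cells implanted subcutaneously in right axilla of nude mice; dosing began at tumor volume about 100−300 mm³ (day 17). Randomized, six mice per treatment group and eight controls; ip injection. Tumor volume by caliper, TV = 1/2 × a × b², with body weight every 4 days. Mice sacrificed day 30−33 and tumors removed. Mean SEM, Student's t test versus control.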

[4] = target: T1, DNA topoisomerase 1 (Homo sapiens) (UniProt P11387); experiment: Inhibition of Top1 assessed as suppression of supercoiled pBR322 DNA relaxation measuring appearance of short DNA fragments at 100 uM incubated for 15 mins by electrophoresis method
T1 sequence (whole entry): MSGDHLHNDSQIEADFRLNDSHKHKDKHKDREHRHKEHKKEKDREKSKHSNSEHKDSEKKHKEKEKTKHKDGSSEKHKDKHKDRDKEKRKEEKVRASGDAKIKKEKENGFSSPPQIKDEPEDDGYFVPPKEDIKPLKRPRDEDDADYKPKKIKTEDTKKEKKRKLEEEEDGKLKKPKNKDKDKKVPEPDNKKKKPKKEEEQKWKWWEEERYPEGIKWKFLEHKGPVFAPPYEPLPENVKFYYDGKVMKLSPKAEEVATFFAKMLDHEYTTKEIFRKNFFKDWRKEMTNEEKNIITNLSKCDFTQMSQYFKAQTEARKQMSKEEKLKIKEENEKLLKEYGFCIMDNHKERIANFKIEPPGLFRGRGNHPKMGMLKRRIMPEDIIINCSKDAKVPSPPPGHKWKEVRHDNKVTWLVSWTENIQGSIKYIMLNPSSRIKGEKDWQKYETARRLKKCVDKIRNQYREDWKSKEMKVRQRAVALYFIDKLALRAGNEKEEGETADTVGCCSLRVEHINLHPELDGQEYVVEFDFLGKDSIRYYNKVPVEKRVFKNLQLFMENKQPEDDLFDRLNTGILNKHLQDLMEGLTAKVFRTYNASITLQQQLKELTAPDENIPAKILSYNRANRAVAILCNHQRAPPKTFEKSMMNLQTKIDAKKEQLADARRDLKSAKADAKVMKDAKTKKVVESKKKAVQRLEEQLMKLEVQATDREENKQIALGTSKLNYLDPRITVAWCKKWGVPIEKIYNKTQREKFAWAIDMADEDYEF

[5] = system: HCT-116; experiment: Antitumor activity against human HCT116 cells xenografted in BALB/C nude mouse assessed as tumor growth inhibition at 2 mg/kg, ip administered as a single dose on 17th day and measured on 30 to 33 days post implantation; type: functional, organism-based; parameters: dose 2 mg/kg; summary of the method: as §2
[6] = system: PANC-1; experiment: Cytotoxicity against human PANC1 cells incubated for 72 hrs by MTT assay; type: functional; settings: PANC-1, 72 h; summary of the method: as §1
[7] = system: HL-60; experiment: Cytotoxicity against human HL60 cells incubated for 72 hrs by MTT assay; type: functional; settings: HL-60, 72 h; summary of the method: as §1
[8] = target: DNA topoisomerase 2-alpha (Homo sapiens) (UniProt P11388); experiment: Inhibition of human Top2alpha assessed as suppression of supercoiled pBR322 DNA relaxation at 50 uM incubated for 30 mins by electrophoresis method
[9] = system: PC-3; experiment: Cytotoxicity against human PC3 cells incubated for 72 hrs by MTT assay; type: functional; settings: PC-3, 72 h; summary of the method: as §1
[10] = system: MDA-MB-435; experiment: Cytotoxicity against human MDA-MB-435 cells incubated for 72 hrs by MTT assay; type: functional; settings: MDA-MB-435, 72 h; summary of the method: as §1
[11] = system: U2OS; experiment: Cytotoxicity against human U2OS cells incubated for 72 hrs by MTT assay; type: functional; summary of the method: as §1
[12] = system: A549; experiment: Antitumor activity against human A549 cells xenografted in BALB/C nude mouse assessed as tumor growth inhibition at 2 mg/kg, ip administered as a single dose on 17th day post implantation and measured on 30 to 33 days post implantation; type: functional, organism-based; parameters: dose 2 mg/kg; summary of the method: as §2
[13] = system: SAOS-2; experiment: Cytotoxicity against human Saos2 cells incubated for 72 hrs by MTT assay; type: functional; settings: SAOS-2, 72 h; summary of the method: as §1
[14] = system: HepG2; experiment: Cytotoxicity against human HepG2 cells incubated for 72 hrs by MTT assay; type: functional; settings: HepG2, 72 h; summary of the method: as §1
[15] = system: Mus musculus; experiment: Toxicity in BALB/C nude mouse xenografted with human A549 cells assessed as reduction in body weight at 2 mg/kg, ip administered as a single dose on 17th day and measured on 30 to 33 days post implantation; type: organism-based; parameters: dose 2 mg/kg, route intraperitoneal; settings: in vivo; summary of the method: as §2
[16] = system: Mus musculus; experiment: Toxicity in BALB/C nude mouse xenografted with human A549 cells assessed as reduction in body weight at 1 mg/kg, ip for 13 days measured on 30 to 33 days post implantation; type: organism-based; parameters: dose 1 mg/kg, route intraperitoneal; settings: in vivo; summary of the method: as §2
[17] = system: Nucleic Acid; experiment: Binding affinity at calf thymus DNA minor groove assessed as displacement of Hoechst 33258 dye incubated for 20 mins by microplate reader based assay; type: nucleic-acid assay; settings: Bos taurus
[18] = target: T1, DNA topoisomerase 1 (Homo sapiens); experiment: Inhibition of Top1 assessed as stabilization of Top1-pUC19 DNA cleavage complex measuring increase of nicked DNA at 100 uM incubated for 15 mins by electrophoresis method
[19] = system: Nucleic Acid; experiment: Induction of DNA intercalation in Escherichia coli pBR322 DNA assessed as induction of supercoiled DNA at 100 uM incubated for 15 mins by electrophoresis based Top1 unwinding assay; type: nucleic-acid assay
[20] = system: Nucleic Acid; experiment: Binding affinity at calf thymus DNA at 50 uM after 20 mins by UV/vis absorbance titration based assay; type: nucleic-acid assay; settings: Bos taurus
Summary of the method: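 ct-DNA in DPBS pH 7.4, concentration set by A260 (13200 M⁻¹/cm per bp). Compounds at 50 μM in DPBS with 1% DMSO, with or without ct-DNA 0−100 μM. After 20 min equilibration at room temperature, absorption spectra recorded over 220−400 nm in a microplate reader. Hypochromic or bathochromic shifts taken as the sign of binding.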

[21] = system: A549; experiment: Antitumor activity against human A549 cells xenografted in BALB/C nude mouse assessed as tumor growth inhibition at 1 mg/kg, ip for 13 days measured on 30 to 33 days post implantation; type: functional, organism-based; parameters: dose 1 mg/kg; summary of the method: as §2
[22] = system: A549; experiment: Induction of apoptosis in human A549 cells assessed as change in cell morphology at 5 uM incubated for 48 hrs by immunostaining based light microscopy; type: functional
Summary of the method: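 A549 cells exposed to 5 μM compound, or DMSO, for 48 h. Morphology judged under a light microscope.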

[23] = system: A549; experiment: Induction of apoptosis in human A549 cells at 5 uM incubated for 48 hrs by flow cytometry (reference value: 0.43%); type: functional
[24] = target: DNA topoisomerase 2-alpha (Homo sapiens) (UniProt P11388); experiment: Inhibition of human Top2alpha assessed as stabilization of Top2-pBr322 DNA cleavage complex measuring linear DNA formation at 100 uM incubated for 20 mins by electrophoresis method
Summary of the method: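 Top2α drug screening kit with 8 units hTop2α and pBR322 plasmid. After reaction, proteinase K (200 μg/mL final) 20 min at 50 °C. Electrophoresis in TAE with 0.5 μg/mL ethidium bromide to resolve nicked, linear, relaxed and supercoiled forms.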

[25] = target: T1, DNA topoisomerase 1 (Homo sapiens); experiment: Inhibition of Top1 assessed as suppression of supercoiled pBR322 DNA relaxation measuring appearance of short DNA fragments at 50 uM incubated for 15 mins by electrophoresis method
[26] = target: T1, DNA topoisomerase 1 (Homo sapiens); experiment: Inhibition of Top1 assessed as suppression of supercoiled pBR322 DNA relaxation measuring appearance of short DNA fragments at 500 uM incubated for 15 mins by electrophoresis method
[27] = Toxicity in mouse; type: organism-based; settings: in vivo

DNA topoisomerase 2-alpha (Homo sapiens), sequence (P11388 whole entry): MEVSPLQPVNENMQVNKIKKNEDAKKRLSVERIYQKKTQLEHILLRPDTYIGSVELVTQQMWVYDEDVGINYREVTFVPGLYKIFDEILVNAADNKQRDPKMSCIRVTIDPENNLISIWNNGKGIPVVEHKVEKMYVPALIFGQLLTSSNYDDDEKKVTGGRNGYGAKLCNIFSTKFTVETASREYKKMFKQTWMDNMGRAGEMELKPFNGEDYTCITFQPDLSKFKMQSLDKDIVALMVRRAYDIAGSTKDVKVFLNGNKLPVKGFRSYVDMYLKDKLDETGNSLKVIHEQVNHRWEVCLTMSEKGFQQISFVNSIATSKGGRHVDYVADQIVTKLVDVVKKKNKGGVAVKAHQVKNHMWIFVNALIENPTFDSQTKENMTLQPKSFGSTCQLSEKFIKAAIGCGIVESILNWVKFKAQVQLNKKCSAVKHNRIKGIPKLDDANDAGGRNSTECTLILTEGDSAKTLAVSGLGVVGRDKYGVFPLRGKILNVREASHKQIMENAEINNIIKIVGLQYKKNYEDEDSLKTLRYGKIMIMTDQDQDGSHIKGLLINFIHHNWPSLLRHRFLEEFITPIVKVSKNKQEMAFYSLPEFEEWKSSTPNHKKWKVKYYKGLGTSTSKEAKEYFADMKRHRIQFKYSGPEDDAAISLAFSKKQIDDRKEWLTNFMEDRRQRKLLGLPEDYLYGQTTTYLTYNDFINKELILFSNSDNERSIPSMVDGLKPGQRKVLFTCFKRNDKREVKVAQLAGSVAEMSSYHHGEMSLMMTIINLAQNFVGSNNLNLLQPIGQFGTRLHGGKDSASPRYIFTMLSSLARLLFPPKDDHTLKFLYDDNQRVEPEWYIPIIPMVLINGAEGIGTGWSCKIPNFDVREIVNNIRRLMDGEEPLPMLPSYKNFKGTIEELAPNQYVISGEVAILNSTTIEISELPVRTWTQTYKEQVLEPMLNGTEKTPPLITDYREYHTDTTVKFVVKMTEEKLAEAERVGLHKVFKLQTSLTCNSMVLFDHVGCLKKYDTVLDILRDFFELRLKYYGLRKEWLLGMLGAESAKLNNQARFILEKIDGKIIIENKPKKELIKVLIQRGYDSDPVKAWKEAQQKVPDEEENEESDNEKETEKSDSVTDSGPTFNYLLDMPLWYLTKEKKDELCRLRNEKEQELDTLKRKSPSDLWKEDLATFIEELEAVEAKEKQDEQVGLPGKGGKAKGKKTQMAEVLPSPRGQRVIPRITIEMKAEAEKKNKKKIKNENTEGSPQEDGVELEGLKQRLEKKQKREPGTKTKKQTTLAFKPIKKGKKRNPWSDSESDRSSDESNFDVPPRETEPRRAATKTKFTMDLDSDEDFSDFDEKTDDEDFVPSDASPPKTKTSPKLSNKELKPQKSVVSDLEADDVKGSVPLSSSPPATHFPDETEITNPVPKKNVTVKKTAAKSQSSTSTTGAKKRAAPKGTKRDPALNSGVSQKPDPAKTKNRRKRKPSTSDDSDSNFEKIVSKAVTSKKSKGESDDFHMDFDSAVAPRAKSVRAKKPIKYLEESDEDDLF

| inhibition [4] | inhibition [8] | Compound | GI50 [1] [nM] | GI50 [2] [nM] | Activity [3] | TGI [5] | GI50 [10] [nM] | other results |
| --- | --- | --- | --- | --- | --- | --- | --- | --- |
| Active | Active | CN1c2ccc(F)cc2C(=O)N2CCc3c([nH]c4ccc(O)cc34)C21 (stereo unspecified) | < 3 | < 3 | Non-toxic | Active | < 3 | GI50 [6]: < 3 nM; GI50 [7]: < 3 nM; GI50 [9]: 92300 nM; GI50 [11]: > 296000 nM; TGI [12]: inactive; GI50 [13]: > 296000 nM; GI50 [14]: 23800 nM; Activity [15]: Non-toxic |
| Active | Active | CN1c2ccccc2C(=O)N2CCc3c([nH]c4ccc(O)cc34)C21 (stereo unspecified) | < 3 | < 3 | Non-toxic | Active | < 3 | Activity [16]: Non-toxic; Activity [17]: inactive; inhibition [18]: Active; Activity [19]: inactive; Activity [20]: inactive; TGI [21]: Active; Activity [22]: Active; Activity [23]: 13.07%; inhibition [24]: inactive |
| Active | Active | CN1c2ccc(Cl)cc2C(=O)N2CCc3c([nH]c4ccc(O)cc34)C21 (stereo unspecified) | 120 | 5 | Toxic | Active | 5 | inhibition [25]: Active |
| inactive |  | CN1c2ccccc2C(=O)N2CCc3c([nH]c4ccccc34)[C@@H]21 [EVODIAMINE] | 100000 | 100000 |  |  | 20200 | inhibition [26]: Active |
| Active | inactive | CN1c2ccc(Cl)cc2C(=O)N2CCc3c([nH]c4ccccc34)C21 (stereo unspecified) | < 3 | < 3 |  |  | < 3 | TGI [12]: inactive; Activity [15]: Non-toxic |
|  |  | CC[C@@]1(O)C(=O)OCc2c1cc1n(c2=O)Cc2cc3ccccc3nc2-1 [CAMPTOTHECIN] | 170 | 83 |  |  | 33 | GI50 [6]: 6290 nM; GI50 [7]: < 3 nM; GI50 [9]: > 287000 nM; GI50 [11]: > 287000 nM; GI50 [13]: > 287000 nM; GI50 [14]: 220 nM |
|  |  | CN1c2ccccc2C(=O)N2CCc3c([nH]c4ccccc34)[C@H]21 [EVODIAMINE] |  |  |  |  |  | LD50 [27]: 77.8 mg/kg |
